PME-1 primary: PME-1 (human) inhibition; Q9Y570; recombinant PME-1, FP-Rh probe fluorescence polarization; inhibition, % at 5.9 µM; hit rate 0.53% among 320,000; AID 2130;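 active = inhibition above the campaign mean of all compounds plus 3 SD, cut at about 26% in these data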;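 note: competitive labeling of PME-1 active site by serine hydrolase directed probe; inhibitors block probe labeling so polarization falls and inhibition rises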
Target sequence (Q9Y570 whole entry, looked up): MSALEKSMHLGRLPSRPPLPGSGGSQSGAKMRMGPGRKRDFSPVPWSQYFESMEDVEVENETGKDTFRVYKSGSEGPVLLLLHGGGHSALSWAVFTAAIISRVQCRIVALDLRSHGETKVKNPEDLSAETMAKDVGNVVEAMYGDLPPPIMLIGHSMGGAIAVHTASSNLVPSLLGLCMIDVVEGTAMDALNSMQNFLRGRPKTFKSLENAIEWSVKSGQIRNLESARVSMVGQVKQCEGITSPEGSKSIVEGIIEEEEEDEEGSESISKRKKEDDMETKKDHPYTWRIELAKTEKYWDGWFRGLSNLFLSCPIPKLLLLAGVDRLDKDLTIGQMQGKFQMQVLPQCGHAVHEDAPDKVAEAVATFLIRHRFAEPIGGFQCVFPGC
RBBP9 inh: human RBBP9 hydrolase inhibition; O75884; recombinant RBBP9, FP-Rh probe fluorescence polarization; inhibition, % at 7.94 µM; hit rate 0.2% among 220,000; AID 1515;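 active = inhibition above the campaign mean of all tested compounds plus 3 SD, cut at about 14% in these data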
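Measured by – fluorescence polarization · Test system – RBBP9 protein · Input – 2.5 µM RBBP9 dispensing solution, before mixing · Measure – percent inhibition from mP, scaled between DMSO and no-protein wells · Benchmarks – DMSO-treated enzyme wells and wells lacking RBBP9 · Times – preincubation 30 min plus labeling 45 min at 25 °C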
LYPLA1 counter: blocks human lysophospholipase 1, a PME1 counter-screen | O75608 | recombinant LYPLA1, FP-Rh probe fluorescence polarization | inhibition, % at 5.9 µM | hit rate 0.16% among 320,000 | AID 2174;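 active = inhibition above the mean of all tested compounds plus 3 SD, set per campaign, cut at about 14% in these data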;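 note: inhibitors block serine hydrolase probe labeling of LYPLA1 so polarization falls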
PAD4 inh: blocks human protein arginine deiminase 4; inhibition, % at 6.36 µM; AID 485272; recombinant PAD4, RCA probe fluorescence polarization; Q9UM07; hit rate 0.41% among 330,000;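 active = percent inhibition above a cutoff equal to the mean of all tested compounds plus 3 SD, cut at about 15% in these data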
Fam108B counter: blocks mouse Fam108B hydrolase in RBBP9 counter-screen | recombinant Fam108B, FP-Rh probe fluorescence polarization | inhibition, % at 9.51 µM | hit rate 0.33% among 300,000 | AID 1947;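 active = inhibition above the screen mean inhibition plus 3 SD, computed separately per campaign, cut at about 18% in these data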;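 note: inhibitors lower polarization as less probe binds the enzyme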
LYPLA2 counter: blocks human lysophospholipase 2, a PME1 counter-screen | recombinant LYPLA2, FP-Rh probe fluorescence polarization | inhibition, % at 5.9 µM | hit rate 0.38% among 320,000 | AID 2177;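 active = inhibition above the screen-wide mean plus 3 SD, limit set per campaign, cut at about 26% in these data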
Target sequence (O95372 whole entry, looked up): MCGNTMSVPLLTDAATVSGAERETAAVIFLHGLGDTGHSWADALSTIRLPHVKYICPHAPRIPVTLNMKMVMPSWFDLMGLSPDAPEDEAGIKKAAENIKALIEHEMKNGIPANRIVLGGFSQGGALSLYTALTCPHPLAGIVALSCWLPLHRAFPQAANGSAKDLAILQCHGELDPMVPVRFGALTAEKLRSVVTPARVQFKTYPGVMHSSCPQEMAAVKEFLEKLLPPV
Large screens that a line does not name were inactive. Compounds with a hit are over-represented: about 1.3% of the library has one in this group of screens.

COc1ccc(-c2cc(C(=O)N3CCN(C(=O)c4ccccc4F)CC3)[nH]n2)cc1	PME-1 primary 30 (no result: RBBP9 inh)
Nc1nc2c(s1)CCc1c-2cnn1-c1ccccc1	PAD4 inh 40
Cc1ccsc1/C=N/NC(=O)c1nnn(-c2nonc2N)c1CSc1ccccc1	none (no result: RBBP9 inh)
Fc1cccc2sc(Nc3nc4cc5c(cc4s3)OCO5)nc12	PME-1 primary 72
Clc1ccccc1C1Nc2cccc3cccc(c23)N1	none (no result: RBBP9 inh)
O=C(NCc1ccccc1)C1CCN(S(=O)(=O)c2ccc(Cl)cc2)CC1	PME-1 primary 44
Cc1cc(C(=O)N/N=C/c2cccc([N+](=O)[O-])c2)c(C)n1-c1ccccc1	PME-1 primary 29
CNS(=O)(=O)c1cc(C(=O)OCC(=O)NC2CCCc3ccccc32)ccc1Cl (configuration not stated)	PME-1 primary 28
Nc1nc(-c2ccc(Br)cc2)cs1	none
O=C(Nc1nc(-c2ccc(Cl)s2)cs1)c1ccncc1	none
COc1ccccc1C(=O)NC(=S)Nc1cccc2cc(O)ccc12	PME-1 primary 31 (no result: RBBP9 inh)
O=C(CCl)Nc1ccccc1C(=O)Nc1ccc2c(c1)OCO2	none
O=CN/C=C/c1cc(O)ccc1O	RBBP9 inh 39
C=CCc1ccc(OCC(O)CN2CCc3ccccc3C2)c(OC)c1 (configuration not stated)	none (no result: RBBP9 inh)
CNC(=S)NNC(=O)c1oc2nc(-c3ccccc3)cc(C)c2c1N	none
CCC(=O)Nc1sc2c(c1C#N)CCCCC2	none
CC1CN(Cc2c(O)ccc3c(=O)c(-c4ccccc4)coc23)CC(C)O1 (configuration not stated)	none
COc1ccc(-c2cc(=O)[nH]c(=O)[nH]2)cc1	none
C/C(=N\Nc1ccccc1C(=O)O)c1ccncc1	PME-1 primary 73 (no result: RBBP9 inh)
Cc1sc2ncnc(OCC(=O)N3CCN(S(=O)(=O)c4ccc(Cl)cc4)CC3)c2c1C	PME-1 primary 40
Oc1ccc(/C=N/Nc2ccc(C(F)(F)F)cn2)c(O)c1	PME-1 primary 37 (no result: RBBP9 inh)
O=C(OC[C@H]1O[C@@H](OC(=O)c2cc(O)c(O)c(OC(=O)c3cc(O)c(O)c(O)c3)c2)[C@H](OC(=O)c2cc(O)c(O)c(OC(=O)c3cc(O)c(O)c(O)c3)c2)[C@@H](OC(=O)c2cc(O)c(O)c(OC(=O)c3cc(O)c(O)c(O)c3)c2)[C@@H]1OC(=O)c1cc(O)c(O)c(OC(=O)c2cc(O)c(O)c(O)c2)c1)c1cc(O)c(O)c(OC(=O)c2cc(O)c(O)c(O)c2)c1	PME-1 primary 26, Fam108B counter 65 (no result: RBBP9 inh)
CCOc1cc(/C=N/NC(=O)c2cccc([N+](=O)[O-])c2)ccc1OS(=O)(=O)c1ccccc1	PME-1 primary 41
Nc1ccc(O)c(C(=O)O)c1	PAD4 inh 16 (no result: RBBP9 inh)
CCCCC(NC(=O)c1ccc(C#N)cc1)C(=O)NCCC (configuration not stated)	none (no result: RBBP9 inh, Fam108B counter)
C/C(=C\C(=O)c1ccccc1)Nc1ccc(O)cc1	PAD4 inh 50
Cn1cnnc1SCc1ccc(C(=O)NN)cc1	none
O=C(NNc1c2ccccc2nc2ccccc12)c1ccc(O)cc1	PME-1 primary 49
COc1cc(N)ccc1C(=O)O	none
Cc1ccc(S(=O)(=O)NCC(=O)N(CC2CCCO2)C(C(=O)NC2CCCCC2)C(C)C)cc1 (configuration not stated)	none (no result: RBBP9 inh)
COc1ccc(NC(=O)N(C)C[C@H]2Oc3c(NC(=O)C4CC4)cccc3C(=O)N([C@H](C)CO)C[C@@H]2C)cc1	none (no result: PME-1 primary, RBBP9 inh, LYPLA1 counter, Fam108B counter, LYPLA2 counter)
Cc1ccc(Nc2nnc(SCC(=O)c3ccc(O)cc3O)s2)cc1	PME-1 primary 37 (no result: RBBP9 inh)
Cc1ccc(S(=O)(=O)N2C(=O)CCC2C(=O)O/N=C(\N)c2ccc([N+](=O)[O-])cc2)cc1 (configuration not stated)	none (no result: RBBP9 inh)
COc1ccccc1C(=O)Nc1ccccc1SC(=O)c1ccccc1OC	PAD4 inh 80 (no result: RBBP9 inh)
CCOc1ccc(/C=N/n2c(-c3ccccc3)n[nH]c2=S)cc1	none (no result: RBBP9 inh)
N#Cc1c(N)sc(=S)c2c1CCN(Cc1ccccc1)C2	PME-1 primary 32, LYPLA1 counter 18, PAD4 inh 54, Fam108B counter 27, LYPLA2 counter 27 (no result: RBBP9 inh)
CCOC(=O)c1c2c(n(C)c1COC)C(=O)C(=O)c1ccc(Br)cc1-2	Fam108B counter 29
COc1cccc2cc(C(=O)C3=C(O)C(=O)N(CCN4CCOCC4)C3c3ccc(C)o3)oc12 (configuration not stated)	none (no result: RBBP9 inh)
CCN(CC)c1ccc(S(=O)(=O)N2CCOCC2)cc1NC(=O)CN1CCN(Cc2ccccc2)CC1	PME-1 primary 59
Oc1ccc(/C=C/c2ccc3cccc(O)c3n2)cc1Br	PME-1 primary 31 (no result: RBBP9 inh)
C/C(=N/NC(=O)c1ccncc1)c1ccccc1	none (no result: RBBP9 inh)
COCCn1c(C)cc(C(=O)COc2ccc(C)nc2[N+](=O)[O-])c1C	none
Cc1cccc(NC(=S)NNc2cccc(Cl)c2)c1	none (no result: RBBP9 inh)
Cc1ccc(S(=O)(=O)N2CCN(C(=O)COC(=O)c3oc4ccccc4c3C)CC2)cc1	none (no result: RBBP9 inh)
O=C(CNC(=O)c1cn2ccccc2n1)Nc1ccc(F)c(F)c1	none (no result: RBBP9 inh)
Cc1[nH]n(-c2ccccc2)c(=O)c1/C=N/NC(=O)c1cccc([N+](=O)[O-])c1	none
NC(=O)c1ccc(N2CCN(c3ccc(O)cc3)CC2)c([N+](=O)[O-])c1	LYPLA2 counter 32
COc1ccc(Nc2ncnc3sc(-c4ccccc4)cc23)cc1	PME-1 primary 34
Cc1nn(-c2ccccc2)c2sc(-c3n[nH]c(=S)o3)cc12	PME-1 primary 39
COc1cc(OC)c(/C=C2\SC(=O)N(CC(=O)Nc3ccccc3F)C2=O)c(OC)c1	none (no result: RBBP9 inh)
Brc1ccc(-c2ccc(C3Nc4cccc5cccc(c45)N3)o2)cc1	PME-1 primary 41 (no result: RBBP9 inh, Fam108B counter)
COCCN=c1scc(-c2cc(OC)c(OC)c(OC)c2)n1/N=C/c1c(C)[nH]c2ccccc12	PME-1 primary 27
COc1ccccc1/C=C/C=N/Nc1cccc(C(=O)O)c1	none (no result: RBBP9 inh)
Cc1ccc(NCC(O)C(O)C(O)CO)c(N=Nc2ccccc2)c1C (configuration not stated)	PME-1 primary 52
O=C(Nc1ccc([N+](=O)[O-])cc1)Nc1ccc2[nH]c(=O)[nH]c2c1	PME-1 primary 30
CC1=NOC2(C1)N(C)c1ccccc1C2(C)C (configuration not stated)	none
CCOC(=O)C1CCN(C(=O)c2cc(COc3ccc(F)cc3F)on2)CC1	none (no result: RBBP9 inh)
O=C(NNc1c2ccccc2nc2ccccc12)c1cccc(O)c1	PME-1 primary 40
COc1ccc2oc(C(=O)OCC(=O)N3CCN(S(=O)(=O)c4ccc(C)cc4)CC3)c(C)c2c1	PME-1 primary 31 (no result: RBBP9 inh)
C=CCn1c(NC(=O)c2ccc(Br)o2)c(S(=O)(=O)c2ccccc2)c2nc3ccccc3nc21	PAD4 inh 20
O=S(=O)(Nc1nc2ccccc2nc1Cl)c1cccc(C(F)(F)F)c1	none (no result: RBBP9 inh)
CCOc1ccccc1CN1C(=O)NC2(CCCCCC2)C1=O	none (no result: RBBP9 inh)
O=C(COC(=O)C1CC(=O)N(Cc2ccccc2)C1)Nc1ccccc1F (configuration not stated)	none
